Rows were chosen to be rich in hits. Some 5.8% of all compounds tested hit in one or more screens of this group.
T cruzi growth-1: T. cruzi intracellular proliferation inhibitors, primary screen, cell-based, beta-gal Tulahuen parasites, NIH3T3 host, luminescence; T. cruzi beta-gal in NIH3T3, GalScreen luminescence, 90 h; inhibition, % at 8.34 µM; 77,000 tested, 5.9% active;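 active means mean inhibition above about 93%, with at least 55% of replicates each passing it, limit read from the data, passing the limit was not always enough; inconclusive means only one of those two conditions holds; inactive means neither condition holds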
GASC1 inh: inhibitors of GASC-1 (KDM4C) histone demethylase, primary screen, biochemical, single concentration HTS | inhibition, % at 12.5 µM | GST-KDM4C 2-372, H3K9me3 peptide, LANCE TR-FRET | 96,000 tested, 0.15% active;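 active means mean replicate inhibition above about 25%, with at least 55% of replicates also reaching it, limit read from the data, passing the limit was not always enough; inconclusive means only one of those two conditions met; inactive means neither condition met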
Target sequence (Q9H3R0 2-372 limits assumed): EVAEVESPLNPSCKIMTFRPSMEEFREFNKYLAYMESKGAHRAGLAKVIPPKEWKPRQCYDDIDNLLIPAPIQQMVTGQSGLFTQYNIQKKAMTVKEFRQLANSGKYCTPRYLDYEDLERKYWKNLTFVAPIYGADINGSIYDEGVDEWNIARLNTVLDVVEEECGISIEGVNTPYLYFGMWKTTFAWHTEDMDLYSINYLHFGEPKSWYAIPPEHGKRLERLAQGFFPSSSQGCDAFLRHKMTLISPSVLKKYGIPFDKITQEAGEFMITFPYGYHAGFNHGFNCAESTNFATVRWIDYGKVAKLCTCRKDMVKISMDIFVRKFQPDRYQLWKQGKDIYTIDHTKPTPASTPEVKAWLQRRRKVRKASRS
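Material: GST-tagged GASC-1 (JMJD2C) catalytic fragment, aa 2-372 / Quantity: enzyme final amount 10 nM / Medium: HEPES buffer, pH 7.5, plus ascorbate / Doses: one test concentration per compound / Incubation: 30 min reaction, 60 min detection, RT / Measured by: LANCE TR-FRET / Read-out: inhibition from TR-FRET ratio decrease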
IDH1 R132H inh: inhibitors of IDH1 R132H reductase, primary screen, biochemical, plate reader, single point. 70,000 tested, 0.18% active. AID 624101, 2012. diaphorase/resazurin fluorescence, 60 min. inhibition, % at 10 µM; in the data active means inhibition above about 34%; inconclusive means no clear call, values can overlap the other calls; inactive means below about 11%
Target sequence (O75874 whole entry R132H): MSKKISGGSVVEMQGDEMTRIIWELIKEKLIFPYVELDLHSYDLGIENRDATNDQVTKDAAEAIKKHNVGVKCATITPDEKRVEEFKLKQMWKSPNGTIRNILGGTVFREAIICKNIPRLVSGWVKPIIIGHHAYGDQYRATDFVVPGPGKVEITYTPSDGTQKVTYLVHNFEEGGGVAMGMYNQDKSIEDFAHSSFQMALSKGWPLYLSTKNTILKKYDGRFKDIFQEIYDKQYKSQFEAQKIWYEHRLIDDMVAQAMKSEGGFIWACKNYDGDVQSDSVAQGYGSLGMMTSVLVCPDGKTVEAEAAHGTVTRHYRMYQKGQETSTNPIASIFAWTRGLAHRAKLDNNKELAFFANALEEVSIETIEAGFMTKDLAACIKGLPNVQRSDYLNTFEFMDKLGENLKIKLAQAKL
Pf Dd2 inh: P. falciparum Dd2 growth inhibitors, primary screen, SYBR Green fluorescence, single dose replicates; 72 h; stronger effect = lower value; activity change, % at 10 µM; 94,000 tested, 2.3% active; AID 1159554, 2015; in the data active means activity change below about -80%; inconclusive means no clear call, values can overlap the other calls
T cruzi growth-2: T. cruzi intracellular proliferation inhibitors, confirmation, cell-based, NIH3T3 host, beta-gal parasite, luminescence, cherry-pick; shares compounds with T cruzi growth-1; T. cruzi beta-gal in NIH3T3, GalScreen luminescence, 90 h; inhibition, % at 8.35 µM; 5,600 tested, 72% active; AID 651739, 2012;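 active means mean replicate inhibition above about 95% and at least 55% of replicates individually reaching it, limit read from the data; inconclusive means only one of the two criteria is met; inactive means neither criterion is met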
T cruzi growth-3: inhibitors of intracellular T. cruzi replication, confirmation, NIH3T3 host cells, beta-gal parasites, cherry-pick, set 2; 5,600 tested, 21% active; inhibition, % at 2.09 µM; shares compounds with T cruzi growth-1; T. cruzi beta-gal in NIH3T3, GalScreen luminescence, 90 h;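 active means mean inhibition above about 95%, with at least 55% of replicates also reaching it, limit read from the data; inconclusive means meets just one of the two conditions; inactive means meets neither condition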
3T3 cytotox: cytotoxicity in mouse NIH/3T3 fibroblasts, confirmation, cytotoxicity control for T. cruzi proliferation inhibitor project, cell-based, cherry-pick, single point; cytotoxicity (signal decrease), % at 8.35 µM; shares compounds with T cruzi growth-1; 5,600 tested, 14% active; NIH/3T3 viability, CellTiter-Glo ATP luminescence, 90 h;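 active means mean signal decrease across replicates above about 35% based on untreated-well scatter, with enough replicates individually passing, limit read from the data; inconclusive means no rule stated though some were filed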
3T3 cytotox 2: NIH/3T3 fibroblast cytotoxicity, confirmation, cytotoxicity control, cell-based, cherry-pick, single point, set 2. 5,600 tested, 56% active. AID 651744, 2012. inhibition, % at 24.9 µM. NIH/3T3 viability, CellTiter-Glo ATP luminescence, 90 h. shares compounds with T cruzi growth-1;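 active means mean loss of cell viability signal at or above a set limit, and enough replicates individually reaching it; inconclusive means meets only the mean limit or only the replicate share; inactive means meets neither condition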
Large screens that a line does not name were inactive (follow-up assays come after a bar, where shown).

Cn1cnc(S(=O)(=O)N2CCCCN3[C@H](C2)[C@@H](c2ccc(C#CC4CC4)cc2)[C@@H]3CO)c1	none (no result: GASC1 inh, IDH1 R132H inh)
CCCN(C)C[C@@H]1Oc2cc(C#Cc3ccccc3F)ccc2S(=O)(=O)N([C@@H](C)CO)C[C@H]1C	T cruzi growth-1 inconclusive | T cruzi growth-2 107 | T cruzi growth-3 inactive | 3T3 cytotox inactive | 3T3 cytotox 2 105
COc1cccc(S(=O)(=O)Nc2ccc3c(c2)[C@H]2C[C@H](CC(=O)NCc4ccc(Cl)cc4)O[C@@H](CO)[C@H]2O3)c1	T cruzi growth-1 146 | T cruzi growth-2 108 | T cruzi growth-3 inactive | 3T3 cytotox inactive | 3T3 cytotox 2 inactive
C[C@@H]1CN([C@H](C)CO)S(=O)(=O)c2ccc(C3=CCCC3)cc2O[C@@H]1CN(C)Cc1ccccc1	T cruzi growth-1 109 | T cruzi growth-2 100 | T cruzi growth-3 inactive | 3T3 cytotox inactive | 3T3 cytotox 2 107
CC(=O)N1CC(=O)N2[C@H](CO)[C@H](c3ccc(C#CC(C)C)cc3)[C@H]2C1	none (no result: T cruzi growth-1, IDH1 R132H inh)
CO[C@@H]1CN(C)C(=O)c2cc(NC(=O)NC(C)C)ccc2OC[C@@H](C)N(C)C[C@@H]1C	none
N#Cc1cccc(-c2ccc3c(c2)[C@H]2[C@H](CCN2S(=O)(=O)c2ccccc2F)[C@H](CO)N3)c1	T cruzi growth-1 110 (no result: IDH1 R132H inh) | T cruzi growth-2 inactive | T cruzi growth-3 inactive | 3T3 cytotox 47 | 3T3 cytotox 2 74
COc1ccc(NC(=O)Nc2ccc3c(c2)[C@@H]2C[C@@H](CC(=O)NCCc4ccccc4)O[C@H](CO)[C@@H]2O3)cc1	T cruzi growth-1 133 | T cruzi growth-2 105 | T cruzi growth-3 inactive | 3T3 cytotox inactive | 3T3 cytotox 2 inactive
CCCC#Cc1ccc2c(c1)O[C@@H](CN(C)Cc1ccccn1)[C@H](C)CN([C@@H](C)CO)S2(=O)=O	T cruzi growth-1 107.4 (no result: Pf Dd2 inh) | T cruzi growth-2 95.7 | T cruzi growth-3 inactive | 3T3 cytotox 64.4 | 3T3 cytotox 2 92.8
C[C@@H]1CCCCO[C@@H](CN(C)C(=O)Nc2ccc(F)cc2)[C@@H](C)CN([C@H](C)CO)C(=O)c2cc(NC(=O)Nc3ccc4c(c3)OCO4)ccc2O1	none
CCC(=O)Nc1ccc2c(c1)C(=O)N(C)[C@H]1CC[C@@H](CC(=O)NCCOC)O[C@@H]1CO2	none (no result: IDH1 R132H inh)
C[C@H]1CCCCO[C@@H](CN(C)C(=O)Nc2ccccc2)[C@@H](C)CN([C@@H](C)CO)C(=O)c2cc(NC(=O)NC3CCCCC3)ccc2O1	T cruzi growth-1 98 (no result: IDH1 R132H inh) | T cruzi growth-2 inconclusive | T cruzi growth-3 inactive | 3T3 cytotox inactive | 3T3 cytotox 2 inactive
C[C@H](CO)N1C[C@H](C)[C@H](CN(C)Cc2ccc(C(=O)Nc3ccccc3N)cc2)Oc2c(NC(=O)Nc3ccc(C(F)(F)F)cc3)cccc2C1=O	none (no result: IDH1 R132H inh)
C[C@H]1CCCCO[C@@H](CN(C)S(=O)(=O)c2ccc(F)cc2)[C@@H](C)CN([C@@H](C)CO)C(=O)c2cc(N(C)C)ccc2O1	none (no result: IDH1 R132H inh)
C/C=C/c1ccc2c(c1)O[C@@H](CN(C)C(=O)c1ccccn1)[C@H](C)CN([C@H](C)CO)S2(=O)=O	none
CO[C@@H]1CN(C)C(=O)c2cc(NC(=O)NC(C)C)ccc2OC[C@@H](C)N(C(=O)NC(C)C)C[C@@H]1C	none (no result: Pf Dd2 inh)
C[C@@H](NC(=O)[C@@H]1[C@@H](CO)[C@@H]2Cn3c(cccc3=O)[C@H]1N2C(=O)C1CC1)c1ccccc1	none (no result: IDH1 R132H inh)
CCS(=O)(=O)N1CCCCN2[C@@H](CO)[C@@H](c3ccc(-c4ccccc4F)cc3)[C@@H]2C1	T cruzi growth-1 106 (no result: IDH1 R132H inh) | T cruzi growth-2 inactive | T cruzi growth-3 inactive | 3T3 cytotox inactive | 3T3 cytotox 2 57
C[C@@H]1CCCCO[C@@H](CN(C)S(=O)(=O)c2ccc(F)cc2)[C@H](C)CN([C@H](C)CO)C(=O)c2cc(NC(=O)Cc3ccccc3)ccc2O1	none
C[C@@H]1CN([C@@H](C)CO)S(=O)(=O)c2ccc(C#CC3CC3)cc2O[C@H]1CN(C)Cc1ccccc1F	T cruzi growth-1 101 | T cruzi growth-2 95 | T cruzi growth-3 109 | 3T3 cytotox 60 | 3T3 cytotox 2 106
O=C(NCCCN1CCOCC1)[C@H]1[C@H](CO)[C@H]2Cn3c(ccc(C4=CCCCC4)c3=O)[C@@H]1N2	none (no result: IDH1 R132H inh, Pf Dd2 inh)
CCc1cnc(N2[C@H](C#N)[C@H](c3ccc(-c4cccc(F)c4)cc3)[C@@H]2CO)s1	T cruzi growth-1 101.8 (no result: IDH1 R132H inh) | T cruzi growth-2 98.0 | T cruzi growth-3 107.8 | 3T3 cytotox inactive | 3T3 cytotox 2 inactive
COc1cccc(NC(=O)CSc2nnc(-c3ccc(Cl)cc3)n2C)c1	none (no result: T cruzi growth-1, GASC1 inh, Pf Dd2 inh)
C[C@@H]1CCCCO[C@@H](CN(C)C(=O)C2CCCCC2)[C@@H](C)CN([C@H](C)CO)C(=O)c2cc(NC(=O)Nc3ccc(F)cc3)ccc2O1	none (no result: IDH1 R132H inh)
CC(C)C#Cc1ccc([C@@H]2[C@@H](CO)N(C(=O)c3ccccn3)[C@H]2C#N)cc1	none (no result: IDH1 R132H inh)
C[C@H](CO)N1C[C@H](C)[C@H](CN(C)CC2CC2)OCCCC[C@H](C)Oc2ccc(NC(=O)Nc3ccccc3)cc2C1=O	T cruzi growth-1 97.6 | T cruzi growth-2 104.1 | T cruzi growth-3 inactive | 3T3 cytotox inactive | 3T3 cytotox 2 inactive

From PubChem BioAssay
